In brackets after ≈: the same amount, converted by molar mass. Activity calls are given as the source filed them. The calls are words filed in the database; no cut-off is given here.
Key:
Candida albicans [1] = assay: Synergistic antifungal activity against Candida albicans 9172 assessed as fluconazole MIC incubated for 48 hrs in presence of fluconazole by microdilution assay (reference value: fluconazole alone MIC = >[…] ug/ml); type: functional
Candida albicans [2] = assay: Inhibition of biofilm formation in Candida albicans 0304103 at 64 ug/ml incubated for 24 hrs in presence of fluconazole by XTT reduction assay; type: functional, organism-based; settings: dose 64.0 µg/ml
Method in brief: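 C. albicans 0304103 at 1.0 × 10⁶ CFU/mL in RPMI 1640 allowed to adhere 90 min at 37 °C, washed with PBS, then fresh medium with fluconazole 2–32 μg/mL and/or compound 0.12–64 μg/mL added; 24 h at 37 °C. Biofilm metabolic activity by XTT reduction, OD490. Three independent experiments.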

Candida albicans [3] = assay: Antifungal activity against Candida albicans 4108 incubated for 48 hrs by microdilution assay; type: functional
Method in brief: (§1)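 Checkerboard broth microdilution per CLSI M27-A3 (modified), clinical Candida isolates. Exponential cells in RPMI 1640 (MOPS-buffered) at 10³ cells/mL; fluconazole 0.25–64 μg/mL crossed with test compound 2–64 μg/mL (final). 48 h at 35 °C; OD630 read with background subtracted. MIC80 = 80% growth inhibition; FICI ≤0.5 synergy, >4 antagonism.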

Candida albicans [4] = assay: Inhibition of HDAC in Candida albicans supernatants using Boc-Lys(Ac)-AMC substrate incubated for 18 hrs by fluorescence based assay
Method in brief: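 Fungal whole-cell HDAC assay: C. albicans converted to protoplasts by snailase/mercaptoethanol (37 °C, 3 h), resuspended in PBS; compound 1–100 μM final, 35 °C 12 h, then Boc-Lys(Ac)-AMC 33 μM, 37 °C 6 h. Stopped with trypsin/Nonidet P-40 buffer, 37 °C 2 h; fluorescence Ex 360/Em 460 nm. Inhibition vs control after blank subtraction; three independent experiments.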

Candida albicans [5] = assay: Synergistic antifungal activity against azole-resistant Candida albicans assessed as potentiation of VRC antifungal activity by measuring VRC incubated for 48 hrs in presence of fluconazole by checkerboard microdilution assay; type: functional
Candida albicans [6] = assay: Synergistic antifungal activity against Candida albicans 4108 assessed as fluconazole MIC incubated for 48 hrs in presence of fluconazole by microdilution assay (reference value: fluconazole alone MIC = >[…] ug/ml); type: functional
Nakaseomyces glabratus = assay: Synergistic antifungal activity against Candida glabrata assessed as potentiation of ITC antifungal activity by measuring ITC incubated for 48 hrs in presence of fluconazole by checkerboard microdilution assay; type: functional, organism-based
Candida albicans [7] = assay: Antifungal activity against Candida albicans 0304103 infected in ICR mouse model of candidiasis assessed as reduction in fungal invasion by measuring clusters of fungal infiltration in renal pelvis/medulla at 10 mg/kg, ip dosed 24 hrs post infection and co-treated with 1 mg/kg, ip fluconazole and measured after 5 days by H and E staining based microscopical analysis; type: functional, organism-based; settings: time 5.0 day
Method in brief: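 Two ICR mice per group, infected and treated as in the kidney burden model (IV 5 × 10⁵ C. albicans 0304103; IP compound 10 mg/kg, fluconazole 1 mg/kg, or combination, 5 days). Kidneys fixed in 4% paraformaldehyde, paraffin-embedded, 4 μm sections, H&E stained, examined at 40× and 200×.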

Candida albicans [8] = assay: Synergistic antifungal activity against Candida albicans 9172 incubated for 48 hrs in presence of fluconazole by microdilution assay; type: functional; method in brief: as §1

`O=C(Cc1ccc(OCCCn2c3c(c4cccc(Cl)c42)CCNC3)cc1)NO` was tested, and the MIC80 (Candida albicans [1]) was 0.5 µg/mL, the inhibition (Candida albicans [2]) was “Active” and the MIC80 (Candida albicans [3]) was 64 µg/mL (≈ 155 µM). The inhibition (Candida albicans [4]) was “Active”, the “fractional inhibitory concentration index (FICI)” value (Candida albicans [5]) was 0.035 and the MIC80 (Candida albicans [6]) was 0.25 µg/mL. The Activity (Nakaseomyces glabratus) was “Active”, the Activity (Candida albicans [7]) was “Active” and the MIC80 (Candida albicans [8]) was 2 µg/mL.

Source: ChEMBL document CHEMBL4706641, “Novel Carboline Fungal Histone Deacetylase (HDAC) Inhibitors for Combinational Treatment of Azole-Resistant Candidiasis” (J Med Chem, 2021)
